Laboratory results published in ChEMBL document CHEMBL2417413, “Synthesis and biological evaluation of 1,7,8,8a-tetrahydro-3H-oxazolo[3,4-a]pyrazin-6(5H)-ones as antitumoral agents” (Bioorg Med Chem, 2013).
Calls of active or inactive are those of the source. No cut-off for these calls is given here.

Columns and labels:
8305C [1] = test: Cytotoxicity against human 8305C cells assessed as reduction in cell viability at 50 uM after 24 hrs by MTT assay; type: functional, cell-based
Summary of the method: (§1)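 Cultures were treated at 50 µM for 24 h at 37 °C in 5% CO2 alongside untreated controls. Viability was read by MTT reduction (0.5% MTT in PBS pH 7.4, 1 h), with formazan dissolved in DMSO and OD measured at 570 nm.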

FTC-133 [2] = test: Induction of apoptosis in human FTC-133 cells assessed as DNA fragmentation at 50 uM after 24 hrs by SYBR green-1 staining-based electrophoretic analysis; type: functional, cell-based
Summary of the method: (§2)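 After 24 h of treatment, DNA was extracted from untreated and treated cells. Fragments were separated on a 2% agarose gel with SYBR Green I staining, and GAPDH-1 served as the reference gene.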

FTC-133 [3] = test: Cytotoxicity against human FTC-133 cells assessed as reduction in cell viability after 24 hrs by MTT assay; type: functional, cell-based; details: FTC-133, 24 h
Summary of the method: (§3)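 Cells seeded at 6 × 10^5 per well and exposed to 5–100 µM for 24 h at 37 °C in 5% CO2. Then 0.5% MTT in PBS (pH 7.4) was added for 1 h, supernatant replaced with DMSO, and OD read at 570 nm. IC50 was read graphically from dose-effect curves. Values are mean ± SD of four independent experiments, each run in triplicate.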

8305C [4] = test: Cytotoxicity against human 8305C cells assessed as reduction in cell viability after 24 hrs by MTT assay; type: functional, cell-based; summary of the method: as §3
FTC-133 [5] = test: Cytotoxicity against human FTC-133 cells assessed as reduction in cell viability at 50 uM after 24 hrs by MTT assay; type: functional, cell-based; summary of the method: as §1
8305C [6] = test: Induction of apoptosis in human 8305C cells assessed as caspase-3 activation at 50 uM after 24 hrs by fluorescence microscopic analysis (reference value: 3.22 +/- 1%); type: functional
8305C [7] = test: Induction of apoptosis in human 8305C cells assessed as DNA fragmentation at 50 uM after 24 hrs by SYBR green-1 staining-based electrophoretic analysis; type: functional, cell-based; summary of the method: as §2
FTC-133 [8] = test: Induction of apoptosis in human FTC-133 cells assessed as caspase-3 activation at 50 uM after 24 hrs by fluorescence microscopic analysis (reference value: 2.51 +/- 1%); type: functional

| SMILES | Activity (8305C [1]) | Activity (FTC-133 [2]) | IC50 (FTC-133 [3]) [µM] | IC50 (8305C [4]) [µM] | Activity (FTC-133 [5]) | Activity (8305C [6]) [%] | Activity (8305C [7]) | Activity (FTC-133 [8]) [%] |
| --- | --- | --- | --- | --- | --- | --- | --- | --- |
| O=C1CN2/C(=N/c3ccc4ccc5cccc6ccc3c4c56)OCC2CN1c1ccccc1 (configuration not stated) | Active | Active | 74.2 | 80.3 | Active | 18.24 | Active | 29.3 |
| O=C1CN2/C(=N/c3ccc4ccc5cccc6ccc3c4c56)OCC2CN1C1CCCCC1 (configuration not stated) | Active | Active | 48.3 | 68.5 | Active | 68.3 | Active | 89.24 |
| O=C1CN2/C(=N/c3ccccc3)OCC2CN1C1CCCCC1 (configuration not stated) | Active | Active | 50 | 70.7 | Active | 75.88 | Active | 88.68 |
| O=C1CN2/C(=N/c3cccc4ccccc34)OCC2CN1C1CCCCC1 (configuration not stated) | Active | Active | 44.8 | 61 | Active | 78.56 | Active | 90.56 |
